Each structure is given as a SMILES string. Activity calls are given as the source filed them. The rule behind the calls is not given here.

The test system of one experiment is Nucleic Acid. In words: Binding affinity to salmon sperm DNA assessed as DNA intercalation by circular dichroism. The experiment is classed as nucleic-acid assay. As to conditions: Salmonidae. The essentials:
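CD spectra recorded in 50 mM Tris-HCl pH 8.0 with 100 mM KCl, 1 mM MgCl2 and salmon sperm DNA (25 µg/mL), inhibitor at 0, 10, 30 and 50 µM; spectral change obtained by subtracting the CD of reagent alone from the CD of DNA plus reagent.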
On the technique in general: CD spectra are sensitive to the conformation of chiral molecules.

Experiment [1] deals with T1, DNA topoisomerase (Bos taurus) (UniProt A0JN73).
T1 sequence (whole entry): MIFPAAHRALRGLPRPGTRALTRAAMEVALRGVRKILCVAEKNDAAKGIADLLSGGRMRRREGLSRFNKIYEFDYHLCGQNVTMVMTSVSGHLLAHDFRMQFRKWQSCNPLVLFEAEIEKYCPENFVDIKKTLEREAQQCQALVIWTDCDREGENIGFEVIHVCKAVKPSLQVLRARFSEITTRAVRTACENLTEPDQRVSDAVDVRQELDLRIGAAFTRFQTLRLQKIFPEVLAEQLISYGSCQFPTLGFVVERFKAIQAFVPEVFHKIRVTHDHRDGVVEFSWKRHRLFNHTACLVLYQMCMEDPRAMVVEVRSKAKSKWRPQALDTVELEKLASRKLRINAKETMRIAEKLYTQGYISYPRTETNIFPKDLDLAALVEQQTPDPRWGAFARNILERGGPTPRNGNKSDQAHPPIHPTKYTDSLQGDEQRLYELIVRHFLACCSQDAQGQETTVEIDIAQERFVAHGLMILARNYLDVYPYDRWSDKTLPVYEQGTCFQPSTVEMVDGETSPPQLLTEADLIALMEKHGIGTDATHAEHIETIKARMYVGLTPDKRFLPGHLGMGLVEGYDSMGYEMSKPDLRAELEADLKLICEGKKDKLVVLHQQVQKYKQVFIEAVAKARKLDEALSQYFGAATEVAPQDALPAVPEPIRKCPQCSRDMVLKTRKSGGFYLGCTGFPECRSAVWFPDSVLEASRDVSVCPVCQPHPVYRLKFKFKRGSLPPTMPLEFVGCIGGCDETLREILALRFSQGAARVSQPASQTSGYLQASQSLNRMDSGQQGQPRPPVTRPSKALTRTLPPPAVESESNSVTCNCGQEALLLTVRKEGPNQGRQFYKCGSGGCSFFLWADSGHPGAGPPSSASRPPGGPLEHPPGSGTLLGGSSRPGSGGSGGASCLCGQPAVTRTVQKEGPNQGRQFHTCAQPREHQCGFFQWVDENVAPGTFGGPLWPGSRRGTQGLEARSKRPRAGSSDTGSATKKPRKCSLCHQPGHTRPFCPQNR
In words: Inhibition calf thymus topoisomerase 1 cleavage activity assessed as increase in nicked pBR322 DNA formation after 40 mins by gel electrophoresis.

`CC[C@@]1(O)C(=O)OCc2c1cc1n(c2=O)Cc2cc3ccccc3nc2-1`: the outcome in the experiment with Nucleic Acid was inactive. Moreover, the result in experiment [1] was Active.
With `COc1cccc2c1C(=O)c1c(O)c3c(c(O)c1C2=O)C[C@@](O)(C(=O)CO)C[C@@H]3O[C@H]1C[C@H](N)[C@H](O)[C@H](C)O1`, in the experiment with Nucleic Acid, the result was Active.
For the molecule `O=C1Oc2cc(O)ccc2/C1=C\c1ccc(O)cc1`, the result (with Nucleic Acid; in experiment [1]) was inactive.

These data come from ChEMBL document CHEMBL1155708, “Isoaurostatin, a novel topoisomerase inhibitor produced by Thermomonospora alba” (J Nat Prod, 2001).
